From ChEMBL document CHEMBL3621120, “Discovery of ((4-(5-(Cyclopropylcarbamoyl)-2-methylphenylamino)-5-methylpyrrolo[1,2-f][1,2,4]triazine-6-carbonyl)(propyl)carbamoyloxy)methyl-2-(4-(phosphonooxy)phenyl)acetate (BMS-751324), a Clinical Prodrug of p38α MAP Kinase Inhibitor” (J Med Chem, 2015)

What was measured:
[1] = tested on: Rattus norvegicus; assay: Cmax in Sprague-Dawley rat assessed as plasma BMS-582949 level at 10 mg/kg, po dose equivalent to BMS-582949 after 24 hrs by LC/MS/MS method; format: ADME, organism-based; parameters: dose 10 mg/kg, route oral; conditions: in vivo
[2] = tested on: Rattus norvegicus; assay: AUC in Sprague-Dawley rat assessed as plasma BMS-582949 level at 100 mg/kg, po dose equivalent to BMS-582949 after 24 hrs by LC/MS/MS method; format: ADME, organism-based; parameters: time < 24 hr, dose 100 mg/kg, route oral; conditions: in vivo
[3] = tested on: Rattus norvegicus; assay: AUC in Sprague-Dawley rat assessed as plasma BMS-582949 level at 10 mg/kg, po dose equivalent to BMS-582949 after 24 hrs by LC/MS/MS method; format: ADME, organism-based; parameters: time < 24 hr, dose 10 mg/kg, route oral; conditions: in vivo
[4] = molecular target: T1, Alkaline phosphatase, placental type (Homo sapiens, UniProt P05187); assay: Stability assessed as human placental ALP-mediated drug degradation by measuring compound remaining level in pH 7.5 tris buffer at 10 uM incubated for 0.5 hrs by LC/MS/MS method; format: ADME; conditions: read-out: Stability
Method in brief: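 Human placental alkaline phosphatase (1 unit/mL) incubated with compound at 10 µM in 89 mM tris buffer, pH 7.5, 37 °C; reactions in triplicate started by compound addition, sampled at 0, 15, 30, 60 min. For inhibition, HALT phosphatase inhibitor cocktail (100x dilution) added before compound. Samples quenched into EDTA, acetonitrile added, centrifuged, remaining compound measured by LC/MS/MS.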

[5] = molecular target: T2, Liver carboxylesterase (Sus scrofa, UniProt Q29550); assay: Stability assessed as porcine liver esterase-mediated drug degradation by measuring compound remaining level in pH 7.4 potassium phosphate buffer at 10 uM incubated for 0.25 hrs by LC/MS/MS; format: ADME, tissue-based; conditions: pig, read-out: Stability
T2 sequence (Q29550 whole entry): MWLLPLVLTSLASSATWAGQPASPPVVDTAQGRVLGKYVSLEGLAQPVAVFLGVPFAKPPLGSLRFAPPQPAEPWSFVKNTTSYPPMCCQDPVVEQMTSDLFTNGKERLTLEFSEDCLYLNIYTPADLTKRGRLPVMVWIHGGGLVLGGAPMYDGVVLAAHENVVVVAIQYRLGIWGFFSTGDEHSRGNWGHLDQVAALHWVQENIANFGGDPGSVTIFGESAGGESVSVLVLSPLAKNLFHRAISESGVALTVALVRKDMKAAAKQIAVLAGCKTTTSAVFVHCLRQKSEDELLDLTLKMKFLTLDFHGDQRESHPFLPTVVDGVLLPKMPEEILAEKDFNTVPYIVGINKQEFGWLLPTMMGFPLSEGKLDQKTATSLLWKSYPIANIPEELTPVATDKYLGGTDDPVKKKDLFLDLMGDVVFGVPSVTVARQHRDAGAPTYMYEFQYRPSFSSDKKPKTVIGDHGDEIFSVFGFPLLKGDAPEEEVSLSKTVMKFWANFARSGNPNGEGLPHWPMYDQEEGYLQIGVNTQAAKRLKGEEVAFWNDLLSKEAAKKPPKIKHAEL
Method in brief: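 Porcine liver esterase with substrate at 10 µM in 89 mM potassium phosphate pH 7.4, 37 °C. Reaction started by adding compound. Aliquots taken at 0, 15, 30 and 60 min and quenched with acetonitrile. After centrifugation at 4 °C, percent remaining quantified by LC/MS/MS.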

[6] = molecular target: T1, Alkaline phosphatase, placental type; assay: Stability assessed as human placental ALP-mediated drug degradation by measuring compound remaining level in pH 7.5 tris buffer at 10 uM incubated for 1 hr in presence of HALT phosphatase inhibitor cocktail by LC/MS/MS method; format: ADME; conditions: pH 7.5, with HALT phosphatase inhibitor cocktail
Method in brief: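 Human placental ALP (1 unit/mL) with HALT phosphatase inhibitor cocktail at 100x dilution, added before the test compound (10 µM). Buffer 89 mM tris pH 7.5, 37 °C, triplicate. Sampled at 0, 15, 30 and 60 min, quenched with EDTA and acetonitrile, centrifuged, and percent remaining determined by LC/MS/MS.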

[7] = tested on: Cynomolgus monkey; assay: AUC in cynomolgus monkey assessed as plasma BMS-582949 level at 10 mg/kg, po dose equivalent to BMS-582949 after 24 hrs by LC/MS/MS method; format: ADME, organism-based, Macaca fascicularis; parameters: time < 24 hr, dose 10 mg/kg, route oral; conditions: in vivo
Method in brief: (§1)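 Three overnight-fasted male cynomolgus monkeys (4.2-5.2 kg) given prodrug by oral gavage at 10 or 30 mg/kg, 5 mL/kg methocel suspension, one-week washout between doses. Femoral artery blood pre-dose and 0.25-24 h post-dose; plasma (centrifuged 4 °C) stored -20 °C and analysed by LC/MS/MS for parent.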

[8] = tested on: Cynomolgus monkey; assay: Cmax in cynomolgus monkey assessed as plasma BMS-582949 level at 30 mg/kg, po dose equivalent to BMS-582949 after 24 hrs by LC/MS/MS method; format: ADME, organism-based, Macaca fascicularis; parameters: dose 30 mg/kg, route oral; conditions: in vivo; method in brief: as §1
[9] = tested on: Cynomolgus monkey; assay: Bioavailability in cynomolgus monkey assessed as plasma BMS-582949 level at 10 mg/kg, po dose equivalent to BMS-582949 after 24 hrs by LC/MS/MS method; format: ADME, organism-based, Macaca fascicularis; conditions: in vivo; method in brief: as §1
[10] = tested on: Rattus norvegicus; assay: Bioavailability in Sprague-Dawley rat assessed as plasma BMS-582949 level at 100 mg/kg, po dose equivalent to BMS-582949 after 24 hrs by LC/MS/MS method; format: ADME, organism-based; conditions: in vivo
[11] = tested on: Rattus norvegicus; assay: Bioavailability in Sprague-Dawley rat assessed as plasma BMS-582949 level at 10 mg/kg, po dose equivalent to BMS-582949 after 24 hrs by LC/MS/MS method; format: ADME, organism-based; conditions: in vivo
[12] = tested on: Caco-2; assay: Drug level in apical side of human Caco2 cells incubated at 37 degC for 2 hrs; format: ADME, cell-based; conditions: caco-2, 2 h
Method in brief: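 Compounds loaded on apical side of Caco-2 monolayers and incubated at 37 °C for 2 h; prodrug, intermediate and parent measured on apical and basal sides.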

[13] = tested on: Cynomolgus monkey; assay: AUC in cynomolgus monkey assessed as plasma BMS-582949 level at 30 mg/kg, po dose equivalent to BMS-582949 after 24 hrs by LC/MS/MS method; format: ADME, organism-based, Macaca fascicularis; parameters: time < 24 hr, dose 30 mg/kg, route oral; conditions: in vivo; method in brief: as §1

T1 sequence (P05187 whole entry): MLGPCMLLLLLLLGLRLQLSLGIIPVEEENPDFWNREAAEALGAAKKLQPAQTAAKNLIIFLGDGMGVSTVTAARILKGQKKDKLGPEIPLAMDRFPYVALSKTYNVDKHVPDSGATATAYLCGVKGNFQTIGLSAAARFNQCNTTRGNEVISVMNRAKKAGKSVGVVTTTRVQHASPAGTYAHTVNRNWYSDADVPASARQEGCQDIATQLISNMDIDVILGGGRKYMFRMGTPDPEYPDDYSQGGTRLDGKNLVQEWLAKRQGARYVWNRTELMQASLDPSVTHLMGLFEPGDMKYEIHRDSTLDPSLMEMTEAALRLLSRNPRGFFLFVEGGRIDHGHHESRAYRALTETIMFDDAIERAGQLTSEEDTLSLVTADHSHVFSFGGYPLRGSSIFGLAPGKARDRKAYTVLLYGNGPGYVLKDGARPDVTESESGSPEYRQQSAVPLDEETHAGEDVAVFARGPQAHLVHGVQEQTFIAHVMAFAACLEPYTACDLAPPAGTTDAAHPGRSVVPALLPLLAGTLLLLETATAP

CCCN(C(=O)OCOC(=O)Cc1ccc(OP(=O)(O)O)cc1)C(=O)c1cn2ncnc(Nc3cc(C(=O)NC4CC4)ccc3C)c2c1C
Cmax [1]: 18 µM | AUC [2]: 875 µM·h | AUC [3]: 78 µM·h | remaining at 0.5 h, 10 µM [4]: 11.1% | remaining at 0.25 h, 10 µM [5]: 100% | remaining at 1 h, 10 µM [6]: 64.5% | AUC [7]: 24 µM·h | Cmax [8]: 29 µM | F [9]: 51% | F [10]: 115% | F [11]: 103% | Drug uptake [12]: Active | AUC [13]: 96 µM·h
